# Source: ChEMBL document CHEMBL1125028, “Resolved pyrrolidine, piperidine, and perhydroazepine analogues of the muscarinic agent N-methyl-N-(1-methyl-4-pyrrolidino-2-butynyl)acetamide” (J Med Chem, 1990)
# Experiments:
# [1] = molecular target: Muscarinic acetylcholine receptor; experiment: Compound was tested for its potency against Muscarinic acetylcholine receptor in guinea pig ileum; type: functional, tissue-based, Cavia porcellus
# [2] = molecular target: Muscarinic acetylcholine receptor; experiment: (§1) Dissociation constant towards Muscarinic acetylcholine receptor in guinea pig ileum; type: tissue-based, Cavia porcellus
# Cavia porcellus [3] = organism: Cavia porcellus; experiment: Maximum contractile response in guinea pig ileum relative to that elicited by carbachol was determined; type: functional
# Outline: (§2)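 Guinea pig ileum in Tyrode solution (pH 7.4) with 0.3 mM hexamethonium, 37 °C; isotonic contractions recorded at 1 g tension. Cumulative concentration-response curves built with agonist concentration stepped by a factor of 2.15. Maximal response expressed relative to carbachol. Antagonism tested at no fewer than four antagonist concentrations. Means ± SE over the number of ileal preparations.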
# [4] = Inhibition of specific binding of [3H]NMS to Muscarinic acetylcholine receptor in rat cerebral cortex by using competitive binding assay; type: tissue-based
# Outline: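 Male Sprague–Dawley rat (200–300 g) cortex homogenized in 50 mM Na/K phosphate pH 7.4, spun 30000g 10 min, resuspended at 10 mg wet tissue/mL. Incubated with 0.3 nM (-)-[3H]NMS and test ligand, 30 min at 30 °C; filtration assay. […] IC50 by one-site nonlinear fit, converted to Ki by Cheng–Prusoff. Three determinations in triplicate.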
# Cavia porcellus [5] = organism: Cavia porcellus; experiment: Slope of schild plot in guinea pig ileum was determined; type: functional; outline: as §2
# [6] = molecular target: Muscarinic acetylcholine receptor; experiment: as §1; type: tissue-based, Cavia porcellus; outline: as §2; remark: listed apart in the source
SMILES,EC50 [1] [nM],Kd [2] [nM],Emax (Cavia porcellus [3]),Ki [4] [nM],Slope of Schild plot (Cavia porcellus [5]),Kd [6] [nM]
CC(=O)N(C)[C@H](C)C#CCN1CCCC1,94,200,0.83,,,
CC(=O)N1CCCC[C@H]1C#CCN1CCCC1,,6320,,1480,0.99,
CC(=O)N1CCC[C@@H]1C#CCN1CCCC1,,1160,0,410,1.05,
CC(=O)N1CCCCC[C@@H]1C#CCN1CCCC1,,161,0,42,1.27,
CC(=O)N1CCCC[C@@H]1C#CCN1CCCC1,,80,,16,0.86,
CC(=O)N1CCCCC[C@H]1C#CCN1CCCC1,,7850,0,2070,1.17,
CC(=O)N(C)[C@@H](C)C#CCN1CCCC1,,3230,,,,
CC(=O)N1CCC[C@H]1C#CCN1CCCC1,,16010,0,5160,0.8,
CC(=O)N1CCCCCC1C#CC[N+](C)(C)C (racemic),,3550,,1230,1.03,
CC(=O)N1CCCCC1C#CCN1CCCC1 (racemic),,97,0,44,0.88,
CC(=O)N1CCCCC1C#CC[N+](C)(C)C (racemic),2800,,0.75,750,,
CC(=O)N1CCCCCC1C#CCN(C)C (racemic),,7000,0,2900,1.1,
CC(=O)N1CCCCC1C#CCN(C)C (racemic),,8300,0,2260,0.9,
CC(=O)N1CCCC1C#CCN1CCCC1 (racemic),,1400,0,670,0.9,
CC(=O)N1CCCC1C#CC[N+](C)(C)C (racemic),7500,,0.8,6100,,49500
CC(=O)N1CCCC1C#CCN(C)C (racemic),,125000,0,25400,,
CC(=O)N1CCCCCC1C#CCN1CCCC1 (racemic),,110,0,82,1.17,
C[N+](C)(C)CCOC(N)=O.[Cl-] [CARBACHOL],,,1,,,
